ChEMBL document CHEMBL1159051, “Synthesis and biological evaluation of oxadiazole derivatives as inhibitors of soluble guanylyl cyclase” (Bioorg Med Chem, 2010)
Active and inactive are the calls of the source. The calls are words filed in the database; no cut-off is given here.

Tests used:
Rattus norvegicus [1] = species on record: Rattus norvegicus; assay: Inhibition of soluble guanylyl cyclase in rat aortic smooth muscle cells assessed as inhibition of SNP-stimulated cGMP formation by immunoassay
In short: (§1)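 Rat aortic smooth muscle cells were grown in high-glucose DMEM with 10% foetal calf serum plus penicillin/streptomycin, and passages 3–4 were used at confluence. Cells were pretreated with IBMX (1 mM, 5 min) to block phosphodiesterase, then exposed to compound for 20 min with IBMX still present. They were then stimulated with SNP for 15 min, and cGMP was measured by enzyme immunoassay.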

Rattus norvegicus [2] = species on record: Rattus norvegicus; assay: Inhibition of soluble guanylyl cyclase in rat aortic smooth muscle cells assessed as inhibition of SNP-stimulated cGMP formation at 0.1 uM by immunoassay; in short: as §1
Rattus norvegicus [3] = species on record: Rattus norvegicus; assay: Inhibition of soluble guanylyl cyclase in rat aortic smooth muscle cells assessed as inhibition of SNP-stimulated cGMP formation at 10 uM by immunoassay; in short: as §1

| Structure (SMILES) | inhibition (Rattus norvegicus [1]) | inhibition (Rattus norvegicus [2]) | inhibition (Rattus norvegicus [3]) |
| --- | --- | --- | --- |
| O=C1c2ccccc2-n2c(noc2=O)[C@@H]2CCCN12 | inactive |  |  |
| O=c1c2ccccc2nc2n1-c1ccccc1OC2 | inactive |  |  |
| O=c1c2ccccc2nc2n1-c1cc(Br)ccc1OC2 | inactive |  |  |
| O=c1onc2cnc3ccccc3n12 | Dose-dependent effect | 85% | Active |
| O=c1onc2n1-c1ncccc1OC2 |  | Active | Active |
| COc1ccc(-c2ccc3c(c2)-n2c(noc2=O)CO3)cc1 |  | Active | Active |
| O=c1c2ccc(Cl)cc2nc2n1-c1ccccc1OC2 |  | Active | Active |
| O=c1[nH]nc2n1-c1cc(Br)ccc1OC2 | inactive |  |  |
| O=c1onc2n1-c1cc(-c3cccc(C(F)(F)F)c3)ccc1OC2 |  | Active | Active |
